The nature of series [1]: Drug metabolism in human liver microsome S9 fraction assessed as acid metabolite formation by LC-MS/MS analysis. To be noted: microsomes. The format is ADME.
Series [2] can be described thus: Drug metabolism in human liver microsome S9 fraction assessed as didemethylation metabolite formation by LC-MS/MS analysis. To be noted: microsomes. It counts as ADME.
Series [3] is described as follows: Drug metabolism in human liver microsome S9 fraction assessed as di-hydroxylation metabolite formation by LC-MS/MS analysis. The format is ADME. The note with it: microsomes.
In series [4] the target is T1, Estrogen receptor (Homo sapiens) (UniProt P03372).
T1 sequence (whole entry): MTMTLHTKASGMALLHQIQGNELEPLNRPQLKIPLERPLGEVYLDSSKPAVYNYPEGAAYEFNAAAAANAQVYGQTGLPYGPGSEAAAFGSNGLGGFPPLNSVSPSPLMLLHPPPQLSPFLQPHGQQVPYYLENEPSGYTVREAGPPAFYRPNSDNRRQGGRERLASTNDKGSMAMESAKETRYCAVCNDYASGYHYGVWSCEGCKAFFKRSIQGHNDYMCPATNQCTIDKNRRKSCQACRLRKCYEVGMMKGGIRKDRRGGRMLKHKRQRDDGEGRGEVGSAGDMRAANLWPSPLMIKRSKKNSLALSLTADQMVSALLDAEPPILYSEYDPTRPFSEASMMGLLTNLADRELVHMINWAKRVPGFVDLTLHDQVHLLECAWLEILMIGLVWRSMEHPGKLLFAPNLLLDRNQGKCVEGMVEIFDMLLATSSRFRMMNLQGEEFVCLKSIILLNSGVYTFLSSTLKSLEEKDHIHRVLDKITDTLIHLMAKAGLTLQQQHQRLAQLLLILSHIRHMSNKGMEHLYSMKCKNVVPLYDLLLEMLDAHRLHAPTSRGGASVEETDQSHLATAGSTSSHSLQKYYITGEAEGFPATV
Nature of the series: Displacement of [3H]E2 from human recombinant ERalpha at 3 nM after 16 to 20 hrs by cell-free assay. In a few lines: (§1)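 Recombinant human ERα (1 nM, [3H]-E2 3 nM) or ERβ (4 nM, [3H]-E2 10 nM) incubated with test compound, 5% DMSO final, for 16–20 h at 4 °C. Nonspecific binding set with 100-fold unlabeled E2. Complexes bound to hydroxyapatite, washed three times, counted by liquid scintillation. Compounds tested at 1000-fold the [3H]-E2 level (3 µM ERα, 10 µM ERβ). Below 50% displacement classed RBA <0.1%.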

Series [5] deals with Estrogen receptor beta (Homo sapiens) (UniProt Q92731). Nature of the series: Displacement of [3H]E2 from human recombinant ERbeta at 10 nM after 16 to 20 hrs by cell-free assay. In a few lines: as §1
Series [6] can be described thus: Drug metabolism in human liver microsome S9 fraction treated with N-Methyl-N,5-bis(3-methylphenyl)thiophene-2-carboxamide by LC-MS/MS analysis. It counts as ADME. The note with it: microsomes.
Series [7] can be described thus: Drug metabolism in human liver microsome S9 fraction assessed as demethylation/hydroxylation metabolite formation by LC-MS/MS analysis. It counts as ADME. The note with it: microsomes.
Series [8] is described as follows: Half-life in human liver microsome S9 fraction at 1 uM up to 60 mins by LC-MS/MS analysis. The format is ADME, microsomes. In short, it runs like this:
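Sampled at 0, 5, 15 and 60 min and quenched with 2 volumes cold acetonitrile containing internal standard. Remaining parent quantified by LC-MS/MS to give t1/2.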

Series [9] in a line: Half-life in human liver microsome S9 fraction at 3 uM up to 45 mins by LC-MS/MS analysis. It counts as ADME, microsomes.
The target in series [10] is T2, 17-beta-hydroxysteroid dehydrogenase type 2 (Homo sapiens, UniProt P37059).
T2 sequence (P37059 whole entry): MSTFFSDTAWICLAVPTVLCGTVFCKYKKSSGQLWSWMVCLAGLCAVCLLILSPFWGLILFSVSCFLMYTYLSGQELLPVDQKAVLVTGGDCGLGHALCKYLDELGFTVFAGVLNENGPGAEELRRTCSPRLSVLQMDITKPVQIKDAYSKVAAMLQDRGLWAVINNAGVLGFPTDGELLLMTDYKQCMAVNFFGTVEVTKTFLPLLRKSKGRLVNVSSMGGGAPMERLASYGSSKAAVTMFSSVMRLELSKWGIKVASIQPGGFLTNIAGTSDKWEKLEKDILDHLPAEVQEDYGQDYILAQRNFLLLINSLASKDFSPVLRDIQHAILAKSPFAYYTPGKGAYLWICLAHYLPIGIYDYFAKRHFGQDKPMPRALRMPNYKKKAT
The series can be described thus: Displacement of [3H]E2 from human placental microsomal 17beta-HSD2 after 20 mins by cell-free assay. In short, it runs like this: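 Microsomal 17β-HSD2 from human placenta, 150,000 g pellet. Started with unlabeled plus [3H]-E2 (final 500 nM), stopped after 20 min with HgCl2, ether-extracted. E1/E2 resolved by radio-HPLC, giving % conversion. Inhibition read at 1 µM.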

The species entered for the next series is Homo sapiens. Nature of the series: Selectivity factor, ratio of IC50 for human placental cytosolic17beta-HSD1 to IC50 for human placental microsomal 17beta-HSD2.
In series [11] the target is T3, 17-beta-hydroxysteroid dehydrogenase type 1 (Homo sapiens, UniProt P14061).
T3 sequence (P14061 whole entry): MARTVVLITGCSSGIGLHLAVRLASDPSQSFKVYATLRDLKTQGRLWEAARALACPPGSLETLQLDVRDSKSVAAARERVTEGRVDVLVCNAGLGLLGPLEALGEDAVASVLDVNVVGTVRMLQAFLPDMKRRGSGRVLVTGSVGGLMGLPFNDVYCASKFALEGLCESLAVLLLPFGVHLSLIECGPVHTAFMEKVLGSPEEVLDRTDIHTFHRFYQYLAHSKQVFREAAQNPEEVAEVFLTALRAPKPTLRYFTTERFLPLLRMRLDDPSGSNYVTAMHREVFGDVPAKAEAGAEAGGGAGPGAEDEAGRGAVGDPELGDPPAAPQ
The series can be described thus: Displacement of [3H]E1 from human placental cytosolic17beta-HSD1 after 10 mins by cell-free assay. In a few lines:
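Cytosolic 17β-HSD1 from human placenta, ammonium sulfate precipitated. Enzyme incubated with NADH 500 µM, test compound and unlabeled plus [3H]-E1 (final 500 nM) for 10 min at 37 °C. Reaction stopped with HgCl2 and extracted with ether. E1/E2 separated by C18 RP HPLC (acetonitrile/water 45:55) with radioflow detection. Activity taken as % conversion. Percent inhibition read at 1 µM.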

These results are taken from ChEMBL document CHEMBL3351241, “Metabolic stability optimization and metabolite identification of 2,5-thiophene amide 17β-hydroxysteroid dehydrogenase type 2 inhibitors” (Eur J Med Chem, 2014).

Sequence of Estrogen receptor beta (Homo sapiens) (Q92731 whole entry): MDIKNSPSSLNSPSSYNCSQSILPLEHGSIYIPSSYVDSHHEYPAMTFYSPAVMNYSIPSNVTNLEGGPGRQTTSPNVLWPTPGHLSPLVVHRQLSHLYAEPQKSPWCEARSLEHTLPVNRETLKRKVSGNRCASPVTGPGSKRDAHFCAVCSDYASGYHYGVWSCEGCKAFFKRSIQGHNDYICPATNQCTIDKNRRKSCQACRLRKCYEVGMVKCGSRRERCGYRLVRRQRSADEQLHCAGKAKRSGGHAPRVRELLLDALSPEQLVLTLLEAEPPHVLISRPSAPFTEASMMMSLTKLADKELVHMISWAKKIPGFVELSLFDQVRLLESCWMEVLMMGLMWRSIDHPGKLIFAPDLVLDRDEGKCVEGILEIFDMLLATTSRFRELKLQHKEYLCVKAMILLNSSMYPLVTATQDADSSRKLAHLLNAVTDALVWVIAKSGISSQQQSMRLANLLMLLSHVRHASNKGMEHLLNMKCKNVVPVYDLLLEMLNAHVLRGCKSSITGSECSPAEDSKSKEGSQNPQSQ

For `COc1cccc(N(C)C(=O)c2ccc(-c3cccc(C)c3)s2)c1`, the Drug metabolism entry in series [1], in [2] and in series [3] was “metabolite_notdetected” each time.
Turning to `Cc1ccc(-c2ccc(C(=O)N(C)c3cccc(C)c3)s2)cc1`, the inhibition turned out to be 11% in series [4] and 34% in series [5].
Take `Cc1cccc(N(C)C(=O)c2ccc(-c3cccc(CO)c3)s2)c1`: in [6], the Drug metabolism result is given as “metabolite_notdetected”.
As for `Cc1cccc(-c2ccc(C(=O)N(C)c3cccc(C)c3)cc2)c1`, the results for the inhibition in series [4] and in series [5] were 8% and 11%, respectively.
As for `Cc1cccc(-c2ccc(C(=O)N(C)c3cccc(C)c3)s2)c1`, the Drug metabolism result in [2] is given as “metabolite_notdetected”. Besides, the figures for the inhibition in [4] and in [5] were 12% and 21%, respectively.
As for `COc1cccc(-c2ccc(C(=O)N(C)c3cccc(OC)c3)s2)c1`, the Drug metabolism result in [1] and in series [7] was “metabolite_notdetected” in each case.
`COc1cccc(N(C)C(=O)c2ccc(-c3cccc(OC)c3F)s2)c1`: the half-life at 1 µM in [8] worked out at 12 min.
Consider `Cc1ccc(N(C)C(=O)c2ccc(-c3ccc(C)c(C)c3)s2)cc1`, for which the inhibition in [4] is 5%; in [5], 4%.
`COc1cccc(N(C)C(=O)c2ccc(-c3cccc(N(C)C)c3)s2)c1` came in with a half-life at 3 µM in [9] of 29 min.
Consider `COc1cc(-c2cccc(C)c2)sc1C(=O)N(C)c1cccc(C)c1`, for which the IC50 came to 127 nM in series [10] and 16.7 µM in series [11]. For the same compound, in the series filed under Homo sapiens, the Ratio IC50 came out at 132.
Turning to `Cc1cccc(-c2cnc(C(=O)N(C)c3cccc(C)c3)s2)c1`, the half-inhibitory concentration (IC50) worked out at 499 nM in [10] and 25.3 µM in [11]. Also, in series [8], the half-life at 1 µM is 5 min. Also, the Ratio IC50 in the series listed under Homo sapiens was determined as 51. Further, the inhibition is 9% in series [4] and 0% in series [5].
Turning to `Cc1ccc(-c2ccc(C(=O)N(C)c3ccccc3C)s2)cc1`, the values for the IC50 in series [10] and in [11] were 225 nM and 0.698 µM, respectively. The same compound displayed a half-life at 1 µM in series [8] of 22 min. In addition, the Ratio IC50 in the series filed under Homo sapiens came to 3.
`Cc1cccc(-c2ccc(C(=O)N(C)c3cccc(Cl)c3)s2)c1`: the concentration for half-maximal inhibition (IC50) is 327 nM in series [10] and 9.41 µM in series [11]. The Ratio IC50 in the series filed under Homo sapiens came to 29. Besides, the results for the inhibition in series [4] and in series [5] were 16% and 11%, respectively.
